From ChEMBL document CHEMBL1156172, “Substituted hydrazinecarbothioamide as potent antitubercular agents: synthesis and quantitative structure-activity relationship (QSAR)” (2010)
In brackets after ≈: the same amount, converted by molar mass.

Test system: Mycobacterium tuberculosis
Experiment: Antituberculosis activity against Mycobacterium tuberculosis H37Rv after 4 weeks by agar slant proportion method
Assay type: functional
Details: for MIC: Mycobacterium tuberculosis, H37Rv, 672 h
Method in brief: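 M. tuberculosis H37Rv inoculated onto drug-containing slants at 105 bacilli per tube, then incubated 4 weeks at 37 °C (proportion method). MIC taken as the lowest concentration of compound giving no visible growth of the inoculated bacilli; reported in μg/mL.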

SMILES | -logMIC | MIC [µg/mL]
C/C(=N\NC(=S)Nc1cc(C)ccn1)c1ccc(Br)cc1 | 0.398 | 0.4 (≈ 1.1 µM)
C/C(=N\NC(=S)Nc1ccc(I)cc1)c1ccc(Br)cc1 | 0.097 | 0.8 (≈ 1.69 µM)
C/C(=N\NC(=S)NNC(=O)c1cccnc1)c1ccc(Br)cc1 | -0.796 | 6.25 (≈ 15.9 µM)
CC(=O)C1(c2ccccc2)CCN(NC(=S)N/N=C(\C)c2ccc(Br)cc2)CC1 | 0.097 | 0.8 (≈ 1.69 µM)
C/C(=N\NC(=S)NN)c1ccc(Br)cc1 | – | > 12.5
COc1ccc(NNC(=S)N/N=C(\C)c2ccc(Br)cc2)cc1 | -0.193 | 1.56 (≈ 3.97 µM)
COc1ccc(NC(=S)N/N=C(\C)c2ccc([N+](=O)[O-])cc2)cc1 | – | > 12.5
C/C(=N\NC(=S)Nc1ccccc1[N+](=O)[O-])c1ccc(Br)cc1 | 0.398 | 0.4 (≈ 1.02 µM)
C/C(=N\NC(=S)Nc1cccc(C)c1)c1ccc([N+](=O)[O-])cc1 | – | > 12.5
C/C(=N\NC(=S)Nc1ccc(Br)cc1)c1ccc([N+](=O)[O-])cc1 | -0.796 | 6.25 (≈ 15.9 µM)
C/C(=N\NC(=S)Nc1ccccc1F)c1ccc(Br)cc1 | – | 3.12 (≈ 8.52 µM)
C/C(=N\NC(=S)Nc1ccncc1C)c1ccc(Br)cc1 | – | > 12.5
COc1ccc(NC(=S)N/N=C(\C)c2ccc(Br)cc2)cc1 | 0.097 | 0.8 (≈ 2.11 µM)
C/C(=N\NC(=S)Nc1cccc(Cl)c1Cl)c1ccc([N+](=O)[O-])cc1 | – | > 12.5
C/C(=N\NC(=S)Nc1ccncc1)c1ccc(Br)cc1 | – | > 12.5
CC[C@@H](CO)NCCN[C@@H](CC)CO [ETHAMBUTOL] | – | 0.1 (≈ 0.489 µM)
C/C(=N\NC(=S)Nc1ccc(I)cc1)c1ccc([N+](=O)[O-])cc1 | – | > 12.5
C/C(=N\NC(=S)NNc1ccc(C)cc1)c1ccc(Br)cc1 | – | 1.56 (≈ 4.13 µM)
C/C(=N\NC(=S)NN1CCN(c2ccccc2Cl)CC1)c1ccc(Br)cc1 | – | 3.12 (≈ 6.68 µM)
C/C(=N\NC(=S)Nc1ccccc1F)c1ccc([N+](=O)[O-])cc1 | – | > 12.5
C/C(=N\NC(=S)Nc1ccc(Br)cc1)c1ccc(Br)cc1 | 0.097 | 0.8 (≈ 1.87 µM)
C/C(=N\NC(=S)Nc1cccc(Cl)c1Cl)c1ccc(Br)cc1 | 0.398 | 0.4 (≈ 0.959 µM)
NNC(=O)c1ccncc1 [ISONIAZID] | – | 0.02 (≈ 0.146 µM)
C/C(=N\NC(=S)Nc1cc(C)ccn1)c1ccc([N+](=O)[O-])cc1 | -0.494 | 3.12 (≈ 9.47 µM)
